Compound activity: PubChem BioAssay, several laboratories
STAT1 inh: STAT1 signaling inhibitors, primary screen, cell-based, HTS, luciferase reporter; NIH 3T3 STAT1-luciferase reporter, IFN-gamma, luminescence; AID 920, 2007; inhibition, % at 5.5 µM; 200,000 tested, 0.35% active;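 active = inhibition above a set limit, the mean inhibition across all tested compounds plus 3 SD, cut at about 34% in these data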
NF-kB expr up: activators of NF-kB expression in neurons, primary screen, cell-based, HTS. human neuronal cells, NF-kB reporter expression; hits give high values. fold change at 12.5 µM. 190,000 tested, 1.6% active. AID 1239, 2008; in the data active = fold change above about 3.3
STAT3 inh: IL-6 driven STAT3 reporter inhibitors, primary screen, U3A cells, luciferase, luminescence, MLSCN library | IL-6 STAT3-luciferase reporter; host cell line lacks STAT1 | inhibition, % at 5.5 µM | 190,000 tested, 0.89% active;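 active = inhibition above the mean inhibition across all screened compounds plus 3 SD, cut at about 44% in these data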
STAT1 act: STAT1 signaling activators, primary screen, cell-based, HTS, luciferase reporter | NIH 3T3 STAT1-luciferase reporter, IFN-gamma, luminescence; 100% = IFN-gamma alone, no compound | activation (% of control), % at 5.5 µM | 200,000 tested, 2.6% active | AID 932, 2007;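 active = activation above the screen-wide mean activation plus 3 SD, cut at about 130% in these data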
STAT3 act: IL-6 driven STAT3 reporter potentiators, primary screen, U3A cells, luciferase, luminescence, MLSCN library; 190,000 tested, 0.91% active; activation (% of control), % at 5.6 µM; IL-6 STAT3-luciferase reporter; 100% = signal with IL-6 EC80 alone;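 active = activation above the screen-wide mean of compound activation plus 3 SD, cut at about 130% in these data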
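Material: STAT1-lacking human U3A cells, STAT3 luciferase reporter | Benchmarks: IL-6-only wells as 100% reference | Probe or stimulus: IL-6 (33 ng/mL) | Timing: Compound 1 h, then IL-6 6 h at 37 °C | Detection: Luminescence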
APP 5'UTR act: activators of APP 5'UTR luciferase reporter, primary screen, SH-SY5Y cells. activation, % at 2 µM. 190,000 tested, 1% active. SH-SY5Y APP 5'UTR luciferase reporter, luminescence; zero percent = DMSO vehicle wells. AID 1276, 2008;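 active = activation above a set limit, based on mean plus 3 SD of controls, cut at about 140% in these data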
Each line names hits and unclear results; the compound was inactive in the other large screens. This is a sample that favours compounds with a hit; in the whole collection about 4.9% have one here.

COc1ccccc1/C=C/C(=O)Nc1ccc(N2CCOCC2)cc1	none
Cc1cccc(NC(=S)NCCC(C)C)c1	none
Cc1ccc(/C(O)=C2\C(=O)C(=O)N(Cc3cccnc3)C2c2ccccc2[N+](=O)[O-])cc1 (configuration not stated)	STAT3 act 133.2
CCN(C(=O)c1cc2ccccc2oc1=O)c1ccccc1	NF-kB expr up 4.7
CC(=C/C(=O)O)/C(=C/c1ccccc1)C(=O)O	none
CC(C)N(CC(=O)Nc1ccc(Cl)cc1C(F)(F)F)C(=O)CCl	STAT1 inh 45.6, STAT3 inh 64.8
CCC(C)c1ccc(NC(=O)c2cccs2)cc1 (configuration not stated)	NF-kB expr up 11, STAT1 act 130, APP 5'UTR act 150
CC(C)(C)NC(=O)CCc1ncc(C(F)(F)F)cc1Cl	none
Cc1cc2nc(-c3ccc(SCC(=O)Nc4nccs4)nc3)[nH]c2cc1C	APP 5'UTR act 156
COc1ccccc1CNC(=O)CSc1ccsc1[N+](=O)[O-]	STAT1 act 137
c1ccc(-c2noc(-c3cccnc3)n2)cc1	NF-kB expr up 3.4, STAT1 act 150
COc1ccc2c(=O)c(-c3ccccc3)coc2c1	NF-kB expr up 7.3, STAT1 act 130, APP 5'UTR act 158
Cc1[nH]n(-c2nc(-c3ccccc3F)cc(=O)[nH]2)c(=O)c1CCO	none
CCN(CC)CCn1nc2c3c(cccc3c1=O)-c1ccccc1-2	STAT1 act 230, STAT3 act 135
Cc1ccc(C(=O)CSc2nnc(N)s2)c(C)c1	STAT1 act 136.9
O=C(c1cccc(C(F)(F)F)c1)C1CCCN(C(=O)CCCn2cncn2)C1 (configuration not stated)	none
CC1=C/C(=N\NC(=S)Nc2cccnc2)CC(C)(C)C1	STAT1 act 133.9
Cn1cc([N+](=O)[O-])c(C(=O)Nc2ccc(-c3nc4ccccc4[nH]3)cc2)n1	NF-kB expr up 9.53
COc1ccc(NC(=O)c2cccs2)cc1	STAT1 act 140
C=CCn1c(COc2cccc(C)c2)nnc1SCC(=O)c1c[nH]c2c(CC)cccc12	none
CCCOc1ccc(C(=O)Nc2ccc(N3CCN(C(C)=O)CC3)cc2)cc1	none
CC(C)(C)c1ccc(/C=C2\SC(=O)N(CCNC(=O)c3cccc(S(=O)(=O)N4CCOCC4)c3)C2=O)cc1	APP 5'UTR act 135
COc1ccc(-c2nc3c(-c4ccccc4)cnn3cc2C)cc1F	none
COc1ccc(NC(=O)c2ccccn2)cc1OC	none
O=C(N/N=C/c1c(Cl)cccc1Cl)c1cccc(F)c1	none
CC(C)NC(=O)COc1nncc2ccccc12	none
c1cn2cc(CSC3CCCCC3)nc2s1	STAT1 act 134
Cc1ccc(/C=N/Nc2cccc(C(=O)O)c2)s1	NF-kB expr up 14
CCOC(=O)c1nnn(CC(=O)NC(=O)Nc2ccc(F)cc2)c1C(=O)OCC	none
Cn1c(=NC(=O)c2cccc([N+](=O)[O-])c2)sc2ccccc21	NF-kB expr up 4.2, STAT1 act 170, STAT3 act 136
Nc1cc([N+](=O)[O-])ccc1O	none
CCOC(=O)c1cnc2c(-c3ccccc3OC)c(C)nn2c1C	none
O=S(=O)([N-]c1nc2ccccc2nc1-[n+]1ccc(-c2ccncc2)cc1)c1ccccc1	STAT1 act 129
COc1cc(OC)cc(C(=O)NNC(=O)c2ccccn2)c1	none
COc1ccc(C(=O)Nc2ccc([N+](=O)[O-])cn2)c(OC)c1	NF-kB expr up 4.4, STAT1 act 148, APP 5'UTR act 143
COc1ccc(-c2cn3c(C)c(C(=O)N4CCCc5ccccc54)sc3n2)cc1	none (no result: NF-kB expr up)
O=C(c1cc(-c2cccc(O)c2)on1)N1CCCCC1	NF-kB expr up 6, APP 5'UTR act 196
CC(C)(C)CC(=O)O/N=C(\N)c1ccncc1	none
Cc1ccc(C(=O)NCCCc2ccccc2)c(C)c1	STAT1 act 136.0, APP 5'UTR act 160.2
O=S(=O)(NCc1ccccc1F)NCc1ccccc1F	none
Cc1cccc(Nc2ncc3c(n2)CC(C)CC3=O)c1 (configuration not stated)	STAT1 act 135
Cc1ccc(C(=O)Nc2ccc(N3CCCC3)cc2)c(C)c1	none
CCOc1ccc(C(=O)NCC(=O)OCC(=O)N2CCCC2)cc1	none
O=C1CSC(=S)N1Cc1cccnc1	NF-kB expr up 4.8
O=C(/C(=C/c1ccc(Cl)cc1)c1nc2ccccc2[nH]1)c1ccccc1	NF-kB expr up 7.98
CN(C)c1nnnn1-c1ccccc1Oc1ncc(C(F)(F)F)cc1Cl	none
COc1ccc(CCNC(=O)C(=O)NCc2ccccn2)cc1	none
Oc1ccc(-c2csc(Nc3ncccn3)n2)cc1O	NF-kB expr up 12, STAT1 act 133
O=C(NC1CCCCC1)C(c1ccc2ncccc2c1)N(Cc1ccc2c(c1)OCO2)C(=O)c1cccs1 (configuration not stated)	STAT1 inh 36
COc1ccc(OC)c(C(=O)CSc2nnc(Cc3cccs3)n2CCc2ccccc2)c1	none
CC(C)c1ccc(Nc2nc(CC(=O)O)cs2)cc1	NF-kB expr up 7.2, APP 5'UTR act 242
c1ccc(CSc2ccc(-c3cccnc3)nn2)cc1	STAT1 act 134
COc1ccc(N(CC(=O)Nc2cc(C)ccc2C)S(=O)(=O)c2ccccc2[N+](=O)[O-])c(OC)c1	none
O=C(CCSc1ccccn1)Nc1ccc(Br)cc1	NF-kB expr up 3.38, STAT1 act 140.0
CC1Cc2ccccc2N1C(=O)Cn1cnc2ccccc21 (configuration not stated)	none
Cc1c(-c2ccncc2)oc2ccc(Br)cc2c1=O	none
Cc1ccc2[nH]c(=O)cc(C(=O)OCC(=O)c3ccccc3)c2c1	none
CN(C)/C=C/C(=O)c1cnc(-c2cccc(Cl)c2)s1	STAT1 act 137.5
CN1c2ccccc2C(O)=C(C(=S)Nc2ccc(Cl)cc2)S1(=O)=O	none
COc1ccc2nc(N3CCOCC3)cc(C)c2c1	NF-kB expr up 5.02
Cc1ccc(C)n1NC(=O)c1ccccc1[N+](=O)[O-]	none
